For series [1], the system named is K562 cells. The series is described as follows: HbF induction in K562 cells. The settings on record: 72 h. The class given is cell-based, human.
The test system of series [2] is K562 cells. Description: Cytotoxicity in K562 cells. The class given is cell-based, human. The settings on record: end of 72-h culture. An outline of the steps:
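Actively growing K562 cells were cultured for 72 h with increasing concentrations of the test compound. Terminal viability was scored by automated cell counting or trypan-blue exclusion, or by an ATP-based luminescence assay. Apoptosis was checked by Annexin V flow cytometry.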

The test system of series [3] is HbSS-Townes mice. The series is described as follows: Townes SCD model, 30 days daily oral dosing. The settings on record: for percentage of sickled RBC: vehicle 56%. It is filed as in vivo.
For series [4], the system named is K562 cells. Description: cGMP induction in K562 cells. It is filed as cell-based, human. The settings on record: 6 h. The essentials:
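Actively growing K562 cells were treated for 6 h with increasing concentrations of the test compound or hydroxyurea. cGMP was measured by non-radioactive enzyme immunoassay using the acetylation protocol, and protein by BCA assay. Data are means±Standard Errors.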

Series [5] has as its system erythroid cells from CD34+ progenitors of SCD patients. The series is described as follows: HbF induction in SCD patient-derived erythroblasts. The class given is cell-based, human. The settings on record: 30 μM HU. An outline of the steps:
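CD34⁺ progenitors came from the blood or bone marrow of nine SCD donors. Cells grew seven days with 15% BIT 9500, 2 mM L-glutamine, IL-3 (10 ng/mL), IL-6 and SCF (100 ng/mL). CD36⁺ cells were then isolated and grown five days with SCF, IL-3 and EPO (2 UI/mL) plus DMSO, 30 μM hydroxyurea or 10 μM test compound. HbF⁺ cells (%) and HbF MFI were read by PE-anti-HbF FACS, gated LiveDead⁻/GPA⁺/Band3⁺.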

Series [6] relates to HbSS-Townes mice. Description: HbSS-Townes vaso-occlusive crisis model. The class given is in vivo. The settings on record: HU 100 mg/kg/day for ten days, P<0.05.
Series [7] relates to K562 cells. The settings on record: cited from earlier work.
The test system of another series is mice. The series is described as follows: Classical fear conditioning model of learning and memory. It is filed as in vivo. The settings on record: similar dose of both PDE9i.
Where [8] appears, read: HU 100 mg/kg, 30 days, not significant.

Regarding `NC(=O)NO` [HU, Hydroxyurea], the “HbF induction (ELISA)” value in the series with K562 cells [1] was “induced HbF in a dose-dependent manner”. In the series on K562 cells [2], the “Cytotoxicity (cell counts)” value was “induction was accompanied by cytotoxicity”. Also, in the series with HbSS-Townes mice [3] (HU 25 mg/kg/day, 30 days), the “percentage of sickled RBC” value was 52%. Besides, the “percent F-cells” value in the series with HbSS-Townes mice [3] (HU 25 mg/mL/day (so in the source), 30 days, vehicle 8.4%, not significant) is listed as 13%. Further, in the series with HbSS-Townes mice [3] (HU 50 mg/kg/day, 30 days), the “percentage of sickled RBC” value is reported as 49%. The “percent F-cells” value in the series with HbSS-Townes mice [3] (HU 50 mg/mL/day (so in the source), 30 days, vehicle 8.4%, not significant) is given as 18%. Besides, in the series on HbSS-Townes mice [3] (HU 100 mg/kg, 30 days), the “WBC lower than vehicle” value is recorded as 21%, the “reduction of MPO levels” value is recorded as 2.1 fold, the “reduction of lung arginase (compared with IMR-687)” value is “less pronounced” and the “reduction of plasma free Hb levels” value is on record as “approximately 55%”. For the same compound, the “lung MPO levels” value in the series with HbSS-Townes mice [3] (HU 100 mg/kg, 30 days, HbSS-Townes vehicle 3.1 mU/L, P<0.0001) worked out at 1.5 mU/L. This compound registered a plasma bilirubin with HbSS-Townes mice [3] (HU 100 mg/kg, 30 days, P<0.01) of 5 mg/dL. In the series with HbSS-Townes mice [3] (HU 100 mg/kg, 30 days, changes in Hb not significant), the “changes in reticulocyte counts, RBC, hematocrit and Hb (compared with IMR-687)” value is on record as “produced smaller changes”. In the series with HbSS-Townes mice [3] (setting [8]), this compound returned an LDH levels of 121 AU and a plasma nitrite levels of 1.23 mg/mL. For the same compound, the WBC count in the series with HbSS-Townes mice [3] (HU 100 mg/kg, 30 days, vehicle 38.2×10^9/L) turned out to be 3.04e+10 L⁻¹. Further, the Mortality result with HbSS-Townes mice [3] (HU 100 mg/kg/day) is reported as “resulted in mortality in mice”. In addition, the “percent F cells” value in the series on HbSS-Townes mice [3] (HU 100 mg/kg/day, 30 days, vehicle 8.4%) is on record as 29.3%. Moreover, the “percent sickled RBC” value in the series on HbSS-Townes mice [3] (HU 100 mg/kg/day, 30 days, vehicle 56.3%) worked out at 28.8%. Besides, in the series on HbSS-Townes mice [3] (HU 25 and 50 mg/kg, 30 days), the “changes in reticulocyte counts, RBC, hematocrit and Hb” value is given as “only the change in reticulocyte counts was significant”; the “reduction of markers of hemolysis (bilirubin, LDH)” value was “did not produce a significant reduction”. For the same compound, the “lung MPO levels” value in the series on HbSS-Townes mice [3] (lower doses of HU, 30 days) is “reduced MPO levels in the lungs”. The cGMP induction entry in the series on K562 cells [4] is “increases cGMP in a dose-dependent manner”. Also, the “percentage of F-cells (HbF positive)” value in series [5] (five days, DMSO control 13.3%, n=7, P<0.01) turned out to be 22.2%. Further, the “intensity of HbF staining (MFI)” value in series [5] (five days, control 6073±1217, n=7, P=0.041) is given as 9744±2805. Further, the “Cytotoxicity in patient-derived cultures” value in series [5] (9 cultures) was “cytotoxicity induced by HU in 2 cultures”. The compound further registered a microvascular stasis in the series with HbSS-Townes mice [6] (1 h in normoxia, vehicle 33%) of 13%. Moreover, in the series on HbSS-Townes mice [6] (4 h in normoxia, vehicle 16%), the microvascular stasis stood at 8%.

For the compound `Nc1nc(-c2nn(Cc3ccccc3F)c3ncccc23)ncc1C1CC1` [BAY 41-2271], the “HbF mRNA expression” value in the series on K562 cells [7] is on record as “increased HbF mRNA expression”.

For the compound `C[C@@H]1CN(Cc2ncccn2)C[C@H]1c1nc2c(cnn2C2CCOCC2)c(=O)[nH]1` [PF-04447943, 6-[(3S,4S)-4-methyl-1-(pyrimidin-2-ylmethyl)pyrrolidin-3-yl]-1-(tetrahydro-2H-pyran-4-yl)-1,5-dihydro-4H-pyrazolo[3,4-d]pyrimidin-4-one, reference compound], in the series with mice, the conditioned fear responses entry is given as “significantly increased conditioned fear responses”.

With `C[C@H](Cc1nc2c(cnn2-c2ccccc2Cl)c(=O)[nH]1)C(F)(F)F` [BAY73-6691], the “HbF mRNA expression” value in the series with K562 cells [7] is “increased HbF mRNA expression”.

(Values after PMC7049346 (Haematologica, 2019).)
